High-throughput results from PubChem.
A selection: hits, their analogues and other compounds. The true share with any hit is near 1.1%.
FAS-TE inh – FAS thioesterase domain inhibitors, primary screen, biochemical, fluorescence intensity, uHTS; recombinant FAS-TE, OMFH fluorogenic substrate, fluorescence endpoint; 360,000 tested, 0.67% active; AID 602261, 2012; Fatty acid synthase (Homo sapiens), P49327; inhibition, % at 15 µM;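 active = compounds whose normalised, plate-corrected inhibition of enzyme fluorescence in the single-dose primary screen is 50% or more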;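 also: 0% = DMSO with enzyme and 100% = substrate without enzyme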
Arr AP2 block – inhibitors of beta-arrestin/AP2 binding, primary screen, biochemical, GPCR trafficking, flow cytometry | beta-arrestin 1 C-terminal peptide binding to AP2 beta2-adaptin appendage (human) | FITC-arrestin peptide / GST-AP2 beads; AP2 beta2 appendage carries R879A mutation | inhibition, % at 10 µM | 340,000 tested, 0.31% active;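 active = inhibition above a set limit, near 3 SD of compounds lacking own fluorescence, cut at about 54% in these data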;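 also: plate controls were DMSO wells for no effect and 5 µM unlabelled arrestin peptide for full effect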
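Material – AP2 appendage R879A on GSH beads · Buffer or medium – PBS with 0.05% Tween 20 and 0.1% BSA · Probe or stimulus – fluorescein-tagged arrestin peptide at 50 nM final · Incubation – compound with beads 12 min RT, then probe 1 h RT · Detection – high-throughput flow cytometry of beads, ex 488, em 535 nm · Evaluation – percent response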
SENP1 inh – human SENP1 catalytic domain inhibitors, primary screen, biochemical, FRET, uHTS. Sentrin-specific protease 1 (Homo sapiens), Q9P0U3. recombinant SENP1 catalytic domain, CyPet-SUMO1-YPet FRET cleavage. inhibition, % at 10 µM. 360,000 tested, 0.21% active;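 active = inhibition at least 30% at 10 µM, raw YFP signal under a set limit, fluorescence ratio 0.5 to 1.5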;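 also: 0% = enzyme with DMSO and 100% = no enzyme wells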
Target sequence (Q9P0U3 419-644 limits assumed): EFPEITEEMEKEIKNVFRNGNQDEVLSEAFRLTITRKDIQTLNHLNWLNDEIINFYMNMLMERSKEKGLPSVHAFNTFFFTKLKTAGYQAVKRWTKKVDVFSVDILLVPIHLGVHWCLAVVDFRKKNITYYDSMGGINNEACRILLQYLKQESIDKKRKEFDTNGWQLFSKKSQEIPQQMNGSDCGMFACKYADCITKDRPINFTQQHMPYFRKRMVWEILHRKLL
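Assay system: hSENP1 catalytic domain, recombinant. Amount: SENP1 enzyme, 20 pM final. Schedule: 50 min reaction, RT, dark. Technique: FRET, CFP and YFP emission. Control set: no-enzyme wells low, DMSO-plus-enzyme wells high control.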
GASC-1 inh – inhibitors of GASC-1 histone demethylase, primary screen, biochemical, fluorescence, DELFIA europium; AID 2099, 2009; GST-JMJD2C(1-420) H3K9me3 demethylation; inhibition, % at 2.35 µM; 330,000 tested, 0.069% active;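 active = more than half of a compound's replicate wells show inhibition beyond 50%, single wells judged on their own value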;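 also: signal counts dimethyl H3K9 product captured on neutravidin plate; 0% = median of DMSO wells and 100% = 0.3 times that DMSO median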
FAS-TE conf – FAS thioesterase domain inhibitors, confirmation, biochemical, fluorescence intensity, single concentration; 2,300 tested, 45% active; inhibition, % at 15 µM; shares compounds with FAS-TE inh; recombinant FAS-TE, OMFH fluorogenic substrate; AID 624325, 2012;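 active = compounds inhibiting the enzyme by at least 50% at 15 µM in any one of the replicates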;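 also: 0% = enzyme with DMSO only and 100% = wells lacking enzyme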
* marks the source's active call; other numbers are inactive results; . = not tested or not shown.

SMILES	FAS-TE inh	Arr AP2 block	SENP1 inh	GASC-1 inh	FAS-TE conf
O=C(CSCc1ccccc1)Nc1cc([N+](=O)[O-])ccc1F	46	4	1	8	.
COc1cc(C(=O)Nc2ccc(C(=O)c3cccs3)cc2)cc(OC)c1OC	17	6	-5	-28	.
C[C@H](CO)N1C[C@H](C)[C@@H](CN(C)Cc2ccc(Cl)c(Cl)c2)Oc2ccc(NC(=O)Cn3cnnn3)cc2C1=O	0	18	1	22	.
COc1ccc(NC(=O)c2cccc(Oc3ccc([N+](=O)[O-])cc3Cl)c2)cc1	52*	.	1	-10	9
COC(=O)c1ccc(COc2ccc(C)cc2[N+](=O)[O-])o1	10	-24	2	-6	.
O=C(OCC(=O)N(C1CCCCC1)C1CCCCC1)c1ccc(O)cc1	-1	-5	-1	12	.
COc1ccc(OCC(=O)Nc2ccccc2C(=O)Nc2ccc(C(=O)O)cc2)cc1	-4	-1	1	-9	.
Cc1ccc(NC(=S)N=Nc2c(O)n(C)c3ccc(S(=O)(=O)N4CCOCC4)cc23)cc1C	73*	22	4	-4	9
CCN(C(=O)COc1nc(C)cc(C)c1C#N)c1ccccc1	6	30	1	4	.
O=[N+]([O-])c1ccc(Nc2nc(N/N=C\c3ccc4c(c3)OCO4)nc(N3CCCCC3)n2)cc1	56*	0	1	-1	18
COC(=O)CCCCC1SCC2NC(=O)NC21 (stereo not given)	-10	39	1	-23	.
C[C@@H]1C(c2cccc(Cl)c2)=NN(c2ccccc2)[C@H]1C(=O)N1CCOC1=O	18	8	-64	.	.
COc1ccc([N+](=O)[O-])cc1NC(=O)C(C)OC(=O)/C=C/c1ccco1 (stereo not given)	62*	29	2	-5	59*
Cc1nc2scc(-c3ccc(Cl)cc3)c2c(=O)o1	70*	-7	0	6	65*
Cn1cc(Cl)c(C(=O)OCC(=O)Nc2ccccc2)n1	-7	7	-2	2	.
COCCn1c(SCC(=O)NC2CCCC2)nnc1-c1ccncc1	-5	23	0	6	.
CC(=O)OCC1OC(n2cc(F)c(=O)[nH]c2=O)C(OC(C)=O)C1OC(C)=O (stereo not given)	-7	-7	1	5	.
COc1ccc(C(=O)COC(=O)C(CCSC)NC(=O)COc2ccccc2)cc1 (stereo not given)	64*	4	0	-4	14
O=C(COC(=O)c1ccc(Cl)c([N+](=O)[O-])c1)NC1CCCC1	74*	-2	0	7	65*
COc1ccc(-c2cc(C(=O)Nc3cc(S(=O)(=O)N4CCOCC4)ccc3N3CCOCC3)c3ccccc3n2)cc1	82*	8	-6	10	28
COC(=O)c1cc(OC)c(OC)cc1NC(=O)CCC1CCCC1	14	-2	-1	9	.
COc1cccc(NC(=O)CN2C(=O)COc3ccc(S(=O)(=O)N4CCC(C)CC4)cc32)c1	61*	-16	0	-4	66*
Brc1ccc(/C=N/Nc2ccccn2)cc1	-1	9	1	-2	.
COCCN(CC(=O)Nc1cccc(C)c1C)C(=O)c1cc(-c2cccs2)nn1-c1ccccc1	22	31	1	-4	.
O=C(Nc1ccc(Oc2ncnc3cc(Cl)ccc23)nc1)Nc1cccc(C(F)(F)F)c1	3	0	-2	1	.
Cc1ccc(COC(=O)c2cc([N+](=O)[O-])ccc2N2CCOCC2)cc1	54*	0	0	-5	52*
O=C(Nc1cc(S(=O)(=O)N2CCOCC2)ccc1N1CCCC1)c1ccc2c(c1)S(=O)(=O)c1ccccc1C2=O	79*	-8	3	-22	20
CCC(=O)Nc1sc2c(c1C#N)CCC2	-4	-1	-2	-7	.
COC(=O)c1nnn(-c2nonc2N)c1CSc1ccccn1	-6	-2	1	6	.
O=C(Nc1cc(S(=O)(=O)N2CCCCC2)ccc1N1CCOCC1)c1cc(=O)[nH]c2ccccc12	-2	-3	1	-9	.
